How the values were obtained:
[1] = molecular target: Tyrosine-protein kinase Lck (Homo sapiens) (UniProt P06239); assay: Inhibition of human recombinant Lck expressed in insect cells by Packard topcount method
Summary of the method: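 Lck (5 ng/well) incubated with compound in 50 mM Hepes, 50 mM KCl, 25 mM MgCl₂, 5 mM MnCl₂, Na₃VO₄, 0.01% CHAPS, 1 mM DTT. Poly(Glu-Tyr) 4:1 substrate, ATP and ³³P-ATP added; 25 °C, 60 min. Stopped with 100 mM phosphoric acid, filtered onto membrane, scintillation counted. IC₅₀ from eight-point half-log curves; mean of at least two independent experiments.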

[2] = Immunosuppressive activity in C57BL6/J mouse T cells cocultured with mitomycin C-treated BALB/c spleen cells assessed as inhibition of [3H]thymidine incorporation after 72 hrs by mixed lymphocyte reaction assay; type: functional
Summary of the method: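 Nylon-wool-purified splenic and lymph node T cells from C57BL/6 mice (3 × 10⁵/well) cocultured with mitomycin-C-treated BALB/c spleen cells (2 × 10⁵/well), 37 °C, 5% CO₂, 72 h. Compounds added at culture start. ³H-thymidine pulse for last 4 h, incorporation counted. IC₅₀ from nine-point half-log concentration–response curves; mean of at least two independent experiments.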

[3] = molecular target: Proto-oncogene tyrosine-protein kinase Src (Homo sapiens, UniProt P12931); assay: Inhibition of Src
[4] = molecular target: Tyrosine-protein kinase CSK (Homo sapiens, UniProt P41240); assay: Inhibition of Csk
[5] = molecular target: T1, Tyrosine-protein kinase ZAP-70 (Homo sapiens, UniProt P43403); assay: Inhibition of ZAP70
T1 sequence (P43403 whole entry): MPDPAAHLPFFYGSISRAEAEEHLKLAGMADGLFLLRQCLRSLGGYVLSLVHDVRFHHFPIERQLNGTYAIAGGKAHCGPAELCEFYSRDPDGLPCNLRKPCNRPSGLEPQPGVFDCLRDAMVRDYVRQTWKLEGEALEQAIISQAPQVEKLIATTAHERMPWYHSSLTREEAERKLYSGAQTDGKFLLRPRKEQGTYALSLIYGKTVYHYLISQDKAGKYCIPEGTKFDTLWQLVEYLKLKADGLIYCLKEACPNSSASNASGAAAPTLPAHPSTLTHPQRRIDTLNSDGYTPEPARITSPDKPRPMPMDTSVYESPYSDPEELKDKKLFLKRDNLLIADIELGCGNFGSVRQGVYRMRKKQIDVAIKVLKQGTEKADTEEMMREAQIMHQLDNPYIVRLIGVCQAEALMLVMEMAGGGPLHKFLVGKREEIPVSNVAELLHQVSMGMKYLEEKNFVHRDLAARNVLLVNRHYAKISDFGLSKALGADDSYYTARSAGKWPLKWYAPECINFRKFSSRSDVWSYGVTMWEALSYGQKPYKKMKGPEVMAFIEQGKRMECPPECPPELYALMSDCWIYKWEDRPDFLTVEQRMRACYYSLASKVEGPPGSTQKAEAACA

[6] = molecular target: Dual specificity mitogen-activated protein kinase kinase 1 (Homo sapiens, UniProt Q02750); assay: Inhibition of MEK1
[7] = Inhibition of PKA
[8] = molecular target: RAC-alpha serine/threonine-protein kinase (Homo sapiens, UniProt P31749); assay: Inhibition of PKB
[9] = Inhibition of PKC
[10] = molecular target: Tyrosine-protein kinase ABL1 (Homo sapiens, UniProt P00519); assay: Inhibition of Abl
[11] = Inhibition of CAMK2
[12] = molecular target: Cyclin-dependent kinase 1 (Homo sapiens, UniProt P06493); assay: Inhibition of CDK1
[13] = Selectivity ratio of IC50 for Src to IC50 for human recombinant Lck
[14] = Selectivity ratio of IC50 for Csk to IC50 for human recombinant Lck

Tyrosine-protein kinase Lck (Homo sapiens), sequence (P06239 2-509 limits assumed): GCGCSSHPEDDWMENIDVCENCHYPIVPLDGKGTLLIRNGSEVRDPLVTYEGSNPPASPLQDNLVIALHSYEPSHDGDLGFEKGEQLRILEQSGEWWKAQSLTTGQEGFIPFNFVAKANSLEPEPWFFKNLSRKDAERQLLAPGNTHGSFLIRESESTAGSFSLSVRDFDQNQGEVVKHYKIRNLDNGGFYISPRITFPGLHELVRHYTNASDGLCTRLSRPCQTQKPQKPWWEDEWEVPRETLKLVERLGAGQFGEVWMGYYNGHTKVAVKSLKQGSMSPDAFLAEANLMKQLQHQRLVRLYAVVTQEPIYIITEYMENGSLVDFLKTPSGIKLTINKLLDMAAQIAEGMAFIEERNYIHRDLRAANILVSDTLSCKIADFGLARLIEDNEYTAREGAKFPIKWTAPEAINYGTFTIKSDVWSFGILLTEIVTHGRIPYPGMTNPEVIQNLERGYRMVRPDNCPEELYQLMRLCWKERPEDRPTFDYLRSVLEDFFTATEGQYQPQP
RAC-alpha serine/threonine-protein kinase, sequence (P31749 whole entry): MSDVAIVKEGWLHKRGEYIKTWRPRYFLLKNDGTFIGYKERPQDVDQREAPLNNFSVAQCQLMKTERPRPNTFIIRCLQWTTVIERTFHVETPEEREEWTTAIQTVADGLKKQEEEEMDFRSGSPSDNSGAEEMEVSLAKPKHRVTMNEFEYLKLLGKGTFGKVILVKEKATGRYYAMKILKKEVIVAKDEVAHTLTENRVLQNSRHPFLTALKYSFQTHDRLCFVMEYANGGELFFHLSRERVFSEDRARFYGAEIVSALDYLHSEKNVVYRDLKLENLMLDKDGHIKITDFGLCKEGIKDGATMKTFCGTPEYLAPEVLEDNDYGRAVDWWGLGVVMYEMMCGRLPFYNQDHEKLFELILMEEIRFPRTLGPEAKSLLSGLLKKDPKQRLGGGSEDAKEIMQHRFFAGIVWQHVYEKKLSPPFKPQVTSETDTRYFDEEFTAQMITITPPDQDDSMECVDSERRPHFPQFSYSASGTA
Tyrosine-protein kinase ABL1, sequence (P00519 whole entry): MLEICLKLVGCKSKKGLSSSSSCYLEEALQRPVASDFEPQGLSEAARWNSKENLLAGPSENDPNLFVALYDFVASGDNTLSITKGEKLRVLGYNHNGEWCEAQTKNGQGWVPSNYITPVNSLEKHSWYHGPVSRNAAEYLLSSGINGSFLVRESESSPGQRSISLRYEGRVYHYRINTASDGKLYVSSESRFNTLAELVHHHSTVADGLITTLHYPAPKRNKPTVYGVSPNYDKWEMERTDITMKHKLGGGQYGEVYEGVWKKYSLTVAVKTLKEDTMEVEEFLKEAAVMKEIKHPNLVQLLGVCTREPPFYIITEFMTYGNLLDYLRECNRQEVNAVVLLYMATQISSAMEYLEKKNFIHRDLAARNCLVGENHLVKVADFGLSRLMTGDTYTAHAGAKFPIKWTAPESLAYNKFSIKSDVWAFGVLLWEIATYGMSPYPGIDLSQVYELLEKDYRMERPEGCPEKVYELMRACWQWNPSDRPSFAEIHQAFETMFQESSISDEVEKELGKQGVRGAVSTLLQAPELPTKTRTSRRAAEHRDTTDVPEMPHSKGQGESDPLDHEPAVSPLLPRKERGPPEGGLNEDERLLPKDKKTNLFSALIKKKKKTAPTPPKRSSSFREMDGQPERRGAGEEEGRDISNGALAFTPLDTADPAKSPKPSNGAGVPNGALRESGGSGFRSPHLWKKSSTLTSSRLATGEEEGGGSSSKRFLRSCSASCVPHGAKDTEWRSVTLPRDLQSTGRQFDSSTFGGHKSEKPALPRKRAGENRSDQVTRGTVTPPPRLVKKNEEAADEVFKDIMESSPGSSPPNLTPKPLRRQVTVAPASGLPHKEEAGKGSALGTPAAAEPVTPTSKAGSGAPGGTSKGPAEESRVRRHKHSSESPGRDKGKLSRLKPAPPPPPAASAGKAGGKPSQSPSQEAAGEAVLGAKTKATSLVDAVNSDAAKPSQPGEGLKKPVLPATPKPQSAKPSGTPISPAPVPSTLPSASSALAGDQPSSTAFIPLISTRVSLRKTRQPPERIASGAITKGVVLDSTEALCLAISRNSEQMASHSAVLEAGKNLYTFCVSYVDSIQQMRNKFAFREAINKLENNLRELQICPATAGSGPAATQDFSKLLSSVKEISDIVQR
Proto-oncogene tyrosine-protein kinase Src, sequence (P12931 2-536 limits assumed): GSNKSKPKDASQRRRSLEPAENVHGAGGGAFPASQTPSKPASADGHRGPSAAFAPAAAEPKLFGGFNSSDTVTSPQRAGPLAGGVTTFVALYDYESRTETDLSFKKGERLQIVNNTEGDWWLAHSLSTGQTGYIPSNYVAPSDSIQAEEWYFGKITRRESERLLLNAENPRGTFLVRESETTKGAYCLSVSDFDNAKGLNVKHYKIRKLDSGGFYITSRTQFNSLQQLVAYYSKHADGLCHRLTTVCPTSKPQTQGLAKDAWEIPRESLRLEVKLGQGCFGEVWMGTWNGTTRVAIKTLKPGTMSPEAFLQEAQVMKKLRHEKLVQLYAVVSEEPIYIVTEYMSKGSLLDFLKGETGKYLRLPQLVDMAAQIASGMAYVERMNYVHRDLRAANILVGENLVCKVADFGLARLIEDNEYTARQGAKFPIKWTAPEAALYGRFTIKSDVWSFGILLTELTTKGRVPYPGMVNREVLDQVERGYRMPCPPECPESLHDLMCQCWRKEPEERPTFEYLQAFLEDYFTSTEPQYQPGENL
Dual specificity mitogen-activated protein kinase kinase 1, sequence (Q02750 whole entry): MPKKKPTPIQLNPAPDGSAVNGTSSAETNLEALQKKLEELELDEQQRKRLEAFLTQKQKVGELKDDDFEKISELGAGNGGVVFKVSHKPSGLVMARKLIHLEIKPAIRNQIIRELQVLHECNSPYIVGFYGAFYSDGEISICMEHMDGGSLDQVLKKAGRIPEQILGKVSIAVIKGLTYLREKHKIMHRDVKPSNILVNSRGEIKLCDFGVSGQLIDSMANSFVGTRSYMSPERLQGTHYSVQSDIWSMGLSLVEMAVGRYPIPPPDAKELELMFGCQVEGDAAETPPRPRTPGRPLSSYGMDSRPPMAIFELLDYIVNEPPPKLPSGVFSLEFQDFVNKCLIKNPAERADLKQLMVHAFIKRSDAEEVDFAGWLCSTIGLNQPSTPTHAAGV
Cyclin-dependent kinase 1, sequence (P06493 whole entry): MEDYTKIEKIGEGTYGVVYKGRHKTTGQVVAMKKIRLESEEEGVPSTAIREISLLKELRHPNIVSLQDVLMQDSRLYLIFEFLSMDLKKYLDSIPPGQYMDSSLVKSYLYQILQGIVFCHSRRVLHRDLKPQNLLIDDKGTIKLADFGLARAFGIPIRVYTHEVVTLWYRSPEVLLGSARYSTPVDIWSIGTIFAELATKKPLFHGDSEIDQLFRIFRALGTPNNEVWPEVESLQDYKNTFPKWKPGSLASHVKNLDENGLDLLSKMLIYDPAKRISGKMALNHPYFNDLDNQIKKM

C50 [1] [nM] | IC50 [2] [µM] | Compound | other results
2.7 | 0.18 | Cc1ccccc1C(=O)c1[nH]c(-c2ccc(Oc3ccccc3)cc2)c(C(N)=O)c1N | –
1.8 | – | Cc1ccc(C(=O)c2[nH]c(-c3ccc(Oc4ccccc4)cc3)c(C(N)=O)c2N)c(C)c1 | –
6.4 | – | NC(=O)c1c(-c2ccc(NCc3ccccc3)cc2)[nH]c(C(=O)c2c(F)cccc2F)c1N | –
1.8 | 0.062 | NC(=O)c1c(-c2ccc(Oc3ccccc3)cc2)[nH]c(C(=O)c2c(F)cc(F)cc2F)c1N | –
5 | – | NC(=O)c1c(-c2ccc(Oc3ccccc3)cc2)[nH]c(C(=O)c2cccc(F)c2)c1N | –
38 | – | NC(=O)c1c(-c2ccc(Oc3ccccc3)cc2)[nH]c(C(=O)c2cc(Cl)cc(Cl)c2)c1N | –
2.3 | – | NC(=O)c1c(-c2ccc(Oc3ccccc3)cc2)[nH]c(C(=O)c2ccc(Cl)cc2Cl)c1N | –
> 100 | >1 | NC(=O)c1c(-c2ccc(N)cc2)[nH]c(C(=O)c2c(F)cccc2F)c1N | –
74 | – | NC(=O)c1c(-c2ccc(NCC3CCCCC3)cc2)[nH]c(C(=O)c2c(F)cccc2F)c1N | –
13 | – | Cc1cc(C)cc(C(=O)c2[nH]c(-c3ccc(Oc4ccccc4)cc3)c(C(N)=O)c2N)c1 | –
9.4 | – | COc1ccccc1C(=O)c1[nH]c(-c2ccc(Oc3ccccc3)cc2)c(C(N)=O)c1N | –
92 | >1 | CN(Cc1c(Cl)cccc1Cl)c1ccc(-c2[nH]c(C(=O)c3c(F)cccc3F)c(N)c2C(N)=O)cc1 | –
5.9 | – | NC(=O)c1c(-c2ccc(Oc3ccccc3)cc2)[nH]c(C(=O)c2ccc(Br)cc2)c1N | –
10 | – | Cc1ccc(C)c(C(=O)c2[nH]c(-c3ccc(Oc4ccccc4)cc3)c(C(N)=O)c2N)c1 | –
19 | – | NC(=O)c1c(-c2ccc(Oc3ccccc3)cc2)[nH]c(C(=O)c2cc(Cl)ccc2Cl)c1N | –
0.92 | 0.031 | NC(=O)c1c(-c2ccc(NCc3c(Cl)cccc3Cl)cc2)[nH]c(C(=O)c2c(F)cccc2F)c1N | –
> 100 | – | COc1ccc(-c2[nH]c(C(=O)c3c(F)cccc3F)c(N)c2C(N)=O)cc1 | –
1.5 | – | NC(=O)c1c(-c2ccc(Oc3ccccc3)cc2)[nH]c(C(=O)c2ccccc2F)c1N | –
93 | – | NC(=O)c1c(-c2ccc(NCc3cc(Cl)ccc3Cl)cc2)[nH]c(C(=O)c2c(F)cccc2F)c1N | –

C50 [1] [nM] | IC50 [2] [µM] | Compound | other results
3.5 | 0.068 | NC(=O)c1c(-c2ccc(Oc3ccccc3)cc2)[nH]c(C(=O)c2ccccc2C(F)(F)F)c1N | –
10 | – | NC(=O)c1c(-c2ccc(Oc3ccccc3)cc2)[nH]c(C(=O)c2ccc(F)cc2)c1N | –
3.6 | 0.056 | Cc1cccc(Cl)c1CNc1ccc(-c2[nH]c(C(=O)c3c(F)cccc3F)c(N)c2C(N)=O)cc1 | –
2.8 | 0.18 | Cc1ccc(C(=O)c2[nH]c(-c3ccc(Oc4ccccc4)cc3)c(C(N)=O)c2N)cc1 | –
2.5 | 0.15 | NC(=O)c1c(-c2ccc(Oc3ccccc3)cc2)[nH]c(C(=O)c2ccccc2Br)c1N | –
1.8 | 0.069 | NC(=O)c1c(-c2ccc(Oc3ccccc3)cc2)[nH]c(C(=O)c2ccccc2Cl)c1N | –
> 100 | – | NC(=O)c1c(-c2ccc(Oc3ncccn3)cc2)[nH]c(C(=O)c2c(F)cccc2F)c1N | –
2.6 | 0.11 | Cc1cccc(C(=O)c2[nH]c(-c3ccc(Oc4ccccc4)cc3)c(C(N)=O)c2N)c1C | –
> 100 | >1 | NC(=O)c1c(-c2ccc(OCc3c(Cl)cccc3Cl)cc2)[nH]c(C(=O)c2c(F)cccc2F)c1N | –
1.3 | 0.031 | NC(=O)c1c(-c2ccc(Oc3ccccc3)cc2)[nH]c(C(=O)c2c(F)cccc2F)c1N | IC50 [3]: 0.023 µM; IC50 [4]: 0.0045 µM; IC50 [5]: > 10 µM; IC50 [6]: > 10 µM; IC50 [7]: > 10 µM; IC50 [8]: > 10 µM; IC50 [9]: > 10 µM; IC50 [10]: > 10 µM; IC50 [11]: > 10 µM; IC50 [12]: > 10 µM; Ratio IC50 [13]: > 17; Ratio IC50 [14]: > 3
6.3 | – | NC(=O)c1c(-c2ccc(Oc3ccccc3)cc2)[nH]c(C(=O)c2cccc(Cl)c2)c1N | –
6.1 | >1 | NC(=O)c1c(-c2ccc(OCc3ccccc3)cc2)[nH]c(C(=O)c2c(F)cccc2F)c1N | –
49 | – | NC(=O)c1c(-c2ccc(Oc3ccccc3)cc2)[nH]c(C(=O)c2ccc(Oc3ccccc3)cc2)c1N | –
> 100 | – | NC(=O)c1c(-c2ccc(NC(=O)c3ccccc3)cc2)[nH]c(C(=O)c2c(F)cccc2F)c1N | –
6.2 | – | NC(=O)c1c(-c2ccc(Oc3ccccc3)cc2)[nH]c(C(=O)c2cccc(Br)c2)c1N | –
7 | – | NC(=O)c1c(-c2ccc(Oc3ccccc3)cc2)[nH]c(C(=O)c2ccc(Cl)cc2)c1N | –
1.2 | 0.045 | NC(=O)c1c(-c2ccc(Oc3ccccc3)cc2)[nH]c(C(=O)c2cccc(Cl)c2Cl)c1N | –
4 | 0.42 | Cc1cccc(C(=O)c2[nH]c(-c3ccc(Oc4ccccc4)cc3)c(C(N)=O)c2N)c1 | –
11 | – | NC(=O)c1c(-c2ccc(Oc3ccccc3)cc2)[nH]c(C(=O)c2ccccc2)c1N | –

Reference: ChEMBL document CHEMBL1153156, “Pyrrole derivatives as potent inhibitors of lymphocyte-specific kinase: Structure, synthesis, and SAR” (Bioorg Med Chem Lett, 2010)
